According to ChEMBL document CHEMBL4392843, “Structure and biological evaluation of new cyclic and acyclic laxaphycin-A type peptides” (Bioorg Med Chem, 2019):
The source made the active and inactive calls. The rule behind the calls is not given here. Numbered stars: 1 amine (or outer) side, 2 acyl side, 3 side chain; on linkers, the order of the positions; unused ones are H or OH. Square brackets hold non-standard residues; d marks the D form. Peptide text beside a SMILES is read from it. dβ3hAhp = CCCCC[C@H](CC(=O)[*:2])N[*:1]; d(aIle) = CC[C@H](C)[C@@H](N)C(=O)O; Hyp = O=C(O)[C@@H]1C[C@@H](O)CN1; X1 = C/C=C(/N[*:1])C(=O)[*:2]; hSer = N[C@@H](CCO)C(=O)O

Experiments:
SH-SY5Y [1] = experiment: Cytotoxicity against human SH-SY5Y cells assessed as reduction in cell viability measured after 24 hrs by MTT assay; assay type: cell-based
How it was run: (§1)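 SH-SY5Y cells (ATCC CRL2266) in DMEM/F-12 with 10% FBS, 1% glutamax and penicillin/streptomycin, 37 °C, 5% CO2. Compounds were added to the medium (0.01, 0.05, 0.1 and 1 µM listed) for 24 or 6 h. Cells were then given 500 µg/mL MTT for 1 h and solubilized in 5% SDS, with A595 read. Saponin death-control absorbance was subtracted. IC50 reported with 95% CI and R².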

SH-SY5Y [2] = experiment: Cytotoxicity against human SH-SY5Y cells assessed as reduction in cell viability measured after 6 hrs by MTT assay; assay type: cell-based; conditions: for Cytotoxicity call (toxic / non-toxic): sh-sy5y; for IC50: Homo sapiens, SH-SY5Y, 6 h; how it was run: as §1
SH-SY5Y [3] = experiment: Cytotoxicity against human SH-SY5Y cells assessed as reduction in cell viability measured after 24 hrs by LDH release assay; assay type: cell-based
How it was run: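 SH-SY5Y cells in DMEM/F-12 with 10% FBS at 37 °C, 5% CO2, exposed to compounds in the medium for 24 h. LDH release was measured with a commercial LDH-cytotoxicity kit per its protocol as the viability indicator. IC50 reported with 95% CI and R².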

SH-SY5Y [4] = experiment: Inhibition of reactive oxygen species production in human SH-SY5Y cells up to 10 uM measured after 6 hrs by DCFH-DA dye based fluorescence assay relative to control; assay type: cell-based; set-up: scale not given: the % may be the effect or the level left
How it was run: (§2)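 SH-SY5Y cells were exposed to compounds (6 h; 1 h also run), washed in saline, and loaded with 20 µM DCF-DA for 30 min at 37 °C. They were then held 30 min at room temperature for de-esterification. DCF fluorescence was read at 475 nm excitation and 525 nm emission, expressed as % of diluent-treated controls, with four independent experiments in triplicate.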

SH-SY5Y [5] = experiment: Effect on cell viability in human SH-SY5Y cells up to 10 uM after 1 hr by MTT assay; assay type: cell-based
SH-SY5Y [6] = experiment: Inhibition of reactive oxygen species production in human SH-SY5Y cells up to 10 uM measured after 1 hr by DCFH-DA dye based fluorescence assay; assay type: cell-based; how it was run: as §2
SH-SY5Y [7] = experiment: Induction of apoptosis in human SH-SY5Y cells assessed as decrease in viable cells at 10 uM measured after 6 hrs by Annexin V-FITC/propidium iodide staining based flow cytometry; assay type: cell-based
How it was run: (§3)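 SH-SY5Y cells (1×10^6 per well) were treated with 10 µM for 6 h, washed in PBS, and stained with annexin V-FITC/propidium iodide in binding buffer for 15 min. Imaging flow cytometry counted 10000 events. Viable, apoptotic and necrotic populations are given as % of untreated cells, mean ± SEM of three independent experiments in triplicate.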

SH-SY5Y [8] = experiment: Induction of apoptosis in human SH-SY5Y cells assessed as increase in apoptotic cells at 10 uM measured after 6 hrs by Annexin V-FITC/propidium iodide staining based flow cytometry; assay type: cell-based; how it was run: as §3
SH-SY5Y [9] = experiment: Induction of apoptosis in human SH-SY5Y cells assessed as increase in necrotic cells at 10 uM measured after 6 hrs by Annexin V-FITC/propidium iodide staining based flow cytometry; assay type: cell-based; how it was run: as §3
SH-SY5Y [10] = experiment: Induction of autophagy in human SH-SY5Y cells assessed as LC3-2/LC3-1 ratio at 10 uM measured after 6 hrs by Western blot analysis (reference value: 2.6 +/- 0.3); assay type: functional
SH-SY5Y [11] = experiment: Induction of autophagy in human SH-SY5Y cells assessed as phosphorylated mTOR level at 10 uM measured after 6 hrs by Western blot analysis (reference value: 100%); assay type: functional
How it was run: (§4)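 SH-SY5Y cells were treated with 10 µM for 6 h and lysed in ice-cold hypotonic Tris buffer (pH 7.4) with 1% Triton X-100 and inhibitors. The cytosolic fraction was taken at 3000 rpm; membrane fraction came via nuclear extraction buffer. 20 µg protein was run on 10% SDS-PAGE with chemiluminescent detection. Read-outs were LC3II/LC3I ratio or % of untreated (p-mTOR, p62); three experiments in triplicate, blots run in duplicate.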

SH-SY5Y [12] = experiment: Induction of autophagy in human SH-SY5Y cells assessed as increase in cytoplasmic p62 levels at 10 uM measured after 6 hrs by Western blot analysis; assay type: functional, cell-based; how it was run: as §4
SH-SY5Y [13] = experiment: Induction of autophagy in human SH-SY5Y cells assessed as decrease in cytoplasmic p62 levels at 10 uM measured after 6 hrs by Western blot analysis; assay type: functional; conditions: in the assay text read “membrane” for “cytoplasmic”; how it was run: as §4
SH-SY5Y [14] = experiment: Effect on mitochondrial membrane potential in human SH-SY5Y cells up to 10 uM measured after 6 hrs by TMRM assay
SH-SY5Y [15] = experiment: Induction of autophagy in human SH-SY5Y cells assessed as increase in LC3-2/LC3-1 ratio at 10 uM measured after 6 hrs by Western blot analysis; assay type: functional, cell-based; how it was run: as §4
SH-SY5Y [16] = experiment: Effect on cell viability in human SH-SY5Y cells up to 10 uM after 6 hrs by MTT assay; assay type: cell-based
SH-SY5Y [17] = experiment: Cytotoxicity against human SH-SY5Y cells assessed as decrease in cell viability at 10 uM measured after 6 to 24 hrs by MTT assay relative to control; assay type: cell-based
[18] = Homo sapiens, SH-SY5Y, 24 h, read-out: IC50

Row | Structure (SMILES) | IC50 (SH-SY5Y [1]; sh-sy5y) | Cytotoxicity call (toxic / non-toxic) (SH-SY5Y [2]) | IC50 (SH-SY5Y [3]; sh-sy5y) | IC50 (SH-SY5Y [1]; [18]) | IC50 (SH-SY5Y [2]) | IC50 (SH-SY5Y [3]; [18]) | Activity (SH-SY5Y [4]) | Activity (SH-SY5Y [5]) | Activity (SH-SY5Y [6]) | Activity (SH-SY5Y [7]) | Activity (SH-SY5Y [8]) | Activity (SH-SY5Y [9]) | Ratio (SH-SY5Y [10]) | Activity (SH-SY5Y [11]) | Activity (SH-SY5Y [12]) | Activity (SH-SY5Y [13]) | Activity (SH-SY5Y [14]) | Activity (SH-SY5Y [15]) | Activity (SH-SY5Y [16]) | Activity (SH-SY5Y [17])
1 | C/C=C1/NC(=O)[C@H](CCO)NC(=O)C[C@@H](CCCCC)NC(=O)CNC(=O)[C@H](CC(C)C)NC(=O)[C@@H]([C@@H](C)CC)NC(=O)[C@H]([C@@H](C)CC)NC(=O)[C@@H](CC(C)C)NC(=O)[C@@H](Cc2ccccc2)NC(=O)[C@H](CCO)NC(=O)[C@@H]2C[C@@H](O)CN2C1=O [LAXAPHYCIN A] (cyclo(G[dβ3hAhp][hSer][X1][Hyp][hSer][dF][dL]I[d(aIle)]L)) | Non-Toxic | Non-Toxic | Non-Toxic |  |  |  |  |  |  |  |  |  |  |  |  |  |  |  |  | 
2 | C/C=C1/NC(=O)[C@H](CCO)NC(=O)C[C@@H](CCCCC)NC(=O)CNC(=O)[C@H](CC(C)C)NC(=O)[C@@H](C(C)C)NC(=O)[C@H]([C@@H](C)CC)NC(=O)[C@@H](CC(C)C)NC(=O)[C@@H](Cc2ccccc2)NC(=O)[C@H](CCO)NC(=O)[C@@H]2C[C@@H](O)CN2C1=O |  |  |  | 5.6 µM | 3.7 µM | 12.4 µM | Toxic | Non-Toxic | Toxic | Toxic | Non-Toxic | Non-Toxic | 6.4 | 70.7% | Active | Active | Toxic |  |  | 
3 | C/C=C1/NC(=O)[C@H](CCO)NC(=O)C[C@@H](CCCCC)NC(=O)CNC(=O)[C@H](CC(C)C)NC(=O)[C@@H]([C@@H](C)CC)NC(=O)[C@H](C(C)C)NC(=O)[C@@H](CC(C)C)NC(=O)[C@@H](Cc2ccccc2)NC(=O)[C@H](CCO)NC(=O)[C@@H]2C[C@@H](O)CN2C1=O |  |  |  | 0.6 µM | 1.3 µM | 3.6 µM |  |  |  | Toxic | Non-Toxic | Non-Toxic |  | 73.1% | Active | 15.8% | Toxic | Active |  | 
4 | C/C=C(/NC(=O)[C@H](CCO)NC(=O)C[C@H](N)CCCCC)C(=O)N1C[C@H](O)C[C@H]1C(=O)N[C@@H](CCO)C(=O)N[C@H](Cc1ccccc1)C(=O)N[C@H](CC(C)C)C(=O)N[C@H](C(=O)N[C@@H](C(=O)O)[C@@H](C)CC)[C@@H](C)CC | Non-Toxic | Non-Toxic | Non-Toxic |  |  |  |  |  |  |  |  |  |  |  |  |  |  |  |  | 
5 | C/C=C(/NC(=O)[C@H](CCO)NC(=O)C[C@H](N)CCCCC)C(=O)N1C[C@H](O)C[C@H]1C(=O)N[C@@H](CCO)C(=O)N[C@H](Cc1ccccc1)C(=O)N[C@H](CC(C)C)C(=O)N[C@H](C(=O)N[C@@H](C(=O)N[C@@H](CC(C)C)C(=O)O)[C@@H](C)CC)[C@@H](C)CC | Toxic | Toxic | Non-Toxic |  |  |  | 40% | Non-Toxic | Toxic |  |  |  | 6.7 | 70.3% | Active | Active | Toxic |  | Non-Toxic | 50%
